Legend:
DU-145 = assay: Cytotoxicity against human DU145 cells after 48 hrs by SRB assay; type: functional, cell-based; conditions: Homo sapiens, DU-145, 48 h; for CC50: read-out: LC50 (the source's name)
Outline: (§1)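 Cells grown in RPMI 1640 with 10% FBS and penicillin/streptomycin at 37 °C and 5% CO₂, trypsinized, then seeded at 5 × 10³/well. After 18 h drug-free attachment, samples in DMSO/EtOH/PBS (0.5:0.5:99) were added for 48 h continuous exposure. Cells were fixed with cold TCA (1 h, 4 °C) and stained with SRB (10 min). Tris-solubilized stain read at 490 nm. Triplicate wells, mean ± SD; GI₅₀ derived.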

LNCaP = assay: Cytotoxicity against human LNcaP cells after 48 hrs by SRB assay; type: functional; conditions: for CC50: read-out: LC50 (the source's name); outline: as §1
[1] = Cytotoxicity against human IGROV cells after 48 hrs by SRB assay; type: functional; conditions: for CC50: read-out: LC50 (the source's name); outline: as §1
[2] = Cytotoxicity against human IGROV-ET cells after 48 hrs by SRB assay; type: functional; conditions: for CC50: read-out: LC50 (the source's name); outline: as §1
SK-BR-3 = assay: Cytotoxicity against human SKBR3 cells after 48 hrs by SRB assay; type: functional; conditions: SK-BR-3, 48 h; for GI50: read-out: GI50; for CC50: read-out: LC50 (the source's name); outline: as §1
SK-MEL-28 = assay: Cytotoxicity against human SK-MEL-28 cells after 48 hrs by SRB assay; type: functional, cell-based; conditions: Homo sapiens, SK-MEL-28, 48 h; for CC50: read-out: LC50 (the source's name); outline: as §1
A549 = assay: Cytotoxicity against human A549 cells after 48 hrs by SRB assay; type: functional, cell-based; conditions: Homo sapiens, A549, 48 h; for GI50: read-out: GI50; outline: as §1
K562 = assay: Cytotoxicity against human K562 cells after 48 hrs by SRB assay; type: functional; conditions: K562, 48 h; for CC50: read-out: LC50 (the source's name); outline: as §1
PANC-1 = assay: Cytotoxicity against human PANC1 cells after 48 hrs by SRB assay; type: functional; conditions: PANC-1, 48 h; for CC50: read-out: LC50 (the source's name); outline: as §1
HT-29 = assay: Cytotoxicity against human HT29 cells after 48 hrs by SRB assay; type: functional, cell-based; conditions: Homo sapiens, HT-29, 48 h; for CC50: read-out: LC50 (the source's name); outline: as §1
LoVo [3] = assay: Cytotoxicity against human LoVo cells after 48 hrs by SRB assay; type: functional; conditions: for CC50: read-out: LC50 (the source's name)
LoVo [4] = assay: Cytotoxicity against human doxorubicin resistant LoVo cells after 48 hrs by SRB assay; type: functional; conditions: for CC50: read-out: LC50 (the source's name); outline: as §1
HeLa = assay: Cytotoxicity against human HeLa cells after 48 hrs by SRB assay; type: functional; conditions: for CC50: read-out: LC50 (the source's name); outline: as §1
[5] = Cytotoxicity against human HeLa-APL cells after 48 hrs by SRB assay; type: functional; outline: as §1

Structure (SMILES) | GI50 (DU-145; read-out: GI50) [nM] | CC50 (DU-145) [nM] | CC50 (LNCaP) [nM] | CC50 [1] [nM] | CC50 [2] [nM] | TGI (SK-BR-3) [nM] | GI50 (SK-BR-3) [nM] | CC50 (SK-BR-3) [nM] | CC50 (SK-MEL-28) [nM] | LC50 (A549) [nM] | CC50 (K562) [nM] | CC50 (PANC-1) [nM] | GI50 (HT-29) [nM] | TGI (HT-29) [nM] | CC50 (HT-29) [nM] | GI50 (LoVo [3]) [nM] | TGI (LoVo [3]) [nM] | CC50 (LoVo [3]) [nM] | GI50 (LoVo [4]) [nM] | TGI (LoVo [4]) [nM] | further results
C/C=C1\NC(=O)[C@H](Cc2c[nH]c3ccccc23)NC(=O)[C@@H](C(C)C)NC(=O)[C@@H]([C@H](C)CC)NC(=O)[C@H](NC(=O)[C@H](NC(=O)[C@H](CCCN)NC(=O)[C@H]2CCCN2C(=O)[C@H](NC(=O)[C@@H](NC(=O)[C@@H](NC(=O)[C@H](NC(=O)CCCC(C)C)C(C)C)[C@@H](C)O)C(C)C)C(C)C)[C@H](C)CC)[C@H](C)OC(=O)[C@H](C(C)C)NC1=O | 832 | 785 | 1400 | 57.4 | 418 | 383 | 345 | 425 | 1390 | 1380 | 2550 | 2390 | 1050 | 1510 | 1190 | 628 | 957 | 1430 | 507 | 659 | GI50 (DU-145): 823 nM; GI50 (LNCaP): 2060 nM; TGI (LNCaP): 1610 nM; GI50 [1]: 71.8 nM; GI50 ([1]; read-out: GI50): 87.5 nM; GI50 [2]: 439 nM; GI50 ([2]; read-out: GI50): 461 nM; TGI (A549): 1490 nM; GI50 (A549): 1610 nM; GI50 (K562): 4840 nM; TGI (K562): 4700 nM; CC50 (LoVo [4]): 1470 nM; GI50 (HeLa): 1360 nM; TGI (HeLa): 1130 nM; CC50 (HeLa): 935 nM; GI50 [5]: 1360 nM; LC50 (concentration giving 50% net cell kill) [5]: 975 nM; TGI [5]: 1150 nM
C/C=C1\NC(=O)[C@H](Cc2ccccc2)NC(=O)[C@@H](C(C)C)NC(=O)[C@@H](C(C)C)NC(=O)[C@H](NC(=O)[C@H](NC(=O)[C@H](CCCN)NC(=O)[C@H]2CCCN2C(=O)[C@H](NC(=O)[C@@H](NC(=O)[C@@H](NC(=O)[C@H](NC(=O)CCCC(C)C)C(C)C)[C@@H](C)O)C(C)C)C(C)C)C(C)C)[C@H](C)OC(=O)[C@H](C(C)C)NC1=O | 1360 | 1020 | 1160 | 762 | 719 | 2310 | 2120 | 1450 | 1660 | 2000 | 2500 | 2190 | 2500 | 2810 | 3160 | 2460 | 2460 | 2480 | 1430 | 1670 | TGI (DU-145): 1180 nM; GI50 (LNCaP): 2340 nM; TGI (LNCaP): 1960 nM; TGI (SK-MEL-28): 1650 nM; GI50 (SK-MEL-28; read-out: GI50): 1640 nM; TGI (A549): 3790 nM; GI50 (A549): 2400 nM; GI50 (PANC-1): 4710 nM; TGI (PANC-1): 3910 nM; CC50 (LoVo [4]): 1940 nM; GI50 (HeLa): 1400 nM; TGI (HeLa): 1260 nM; CC50 (HeLa): 1120 nM; GI50 [5]: 2730 nM; LC50 (concentration giving 50% net cell kill) [5]: 1690 nM; TGI [5]: 2790 nM
C/C=C1\NC(=O)[C@H](Cc2ccccc2)NC(=O)[C@@H](C(C)C)NC(=O)[C@@H]([C@H](C)CC)NC(=O)[C@H](NC(=O)[C@H](NC(=O)[C@H](CCCN)NC(=O)[C@H]2CCCN2C(=O)[C@H](NC(=O)[C@@H](NC(=O)[C@@H](NC(=O)[C@H](NC(=O)CC[C@@H](C)CC)C(C)C)[C@@H](C)O)C(C)C)C(C)C)[C@H](C)CC)[C@H](C)OC(=O)[C@H](C(C)C)NC1=O | 1690 | 347 | 2030 | 1220 | 975 | 462 | 539 | 395 | 1670 | 1320 | 2560 | 2200 | 730 | 1020 | 2060 | 397 | 385 | 321 | 249 | 250 | TGI (DU-145): 2200 nM; TGI [1]: 1020 nM; GI50 ([1]; read-out: GI50): 827 nM; GI50 [2]: 584 nM; GI50 ([2]; read-out: GI50): 550 nM; GI50 (K562): 2070 nM; TGI (K562): 3760 nM; CC50 (LoVo [4]): 1040 nM; CC50 (HeLa): 1070 nM; GI50 [5]: 1280 nM; LC50 (concentration giving 50% net cell kill) [5]: 1140 nM; TGI [5]: 1200 nM

Source: ChEMBL document CHEMBL1156597, “Structure-activity relationship of kahalalide F synthetic analogues” (J Med Chem, 2008)
